Measured values as given in ChEMBL document CHEMBL3425469, “Discovery of imidazo[2,1-b]thiazole HCV NS4B inhibitors exhibiting synergistic effect with other direct-acting antiviral agents” (J Med Chem, 2015).

Assays:
Hepatitis C virus [1] = experiment: Antiviral activity against Hepatitis C virus genotype 1b Con 1 infected in human HuH7 cells at 5 nM after 72 hrs by luciferase assay in presence of 17.5 uM clemizole; format: functional, Hepacivirus hominis, Huh-7
Outline: (§1)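 Huh-7 cells stably carrying a GT1b Con1 bicistronic luciferase replicon, seeded at 8000 cells/well. The test compound and the partner DAA are dosed orthogonally at various concentrations, final 0.5% DMSO, then incubated 72 h at 37°C. Bright-Glo luciferase read-out gives replicon inhibition as % of untreated control. Cytotoxicity is checked in parallel by CellTiter-Fluor. CI and DRI are derived by the Chou–Talalay median-effect method.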

Hepatitis C virus [2] = experiment: Antiviral activity against Hepatitis C virus genotype 1b harboring V105M mutation transfected in human HuH7 cells after 72 hrs by luciferase assay; format: functional, cell-based, Hepacivirus hominis; conditions: Huh-7, 72 h
Outline: (§2)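 Huh-7 cells were transiently electroporated with genotype 1b replicon RNA carrying the specified mutation and plated at 10000 cells/well. Compounds were added at 0.5% DMSO final for 72 h at 37°C. Read-out was Bright-Glo luciferase. EC50 is the mean of two independent runs within 2-fold of each other. A reference drug EC50 was measured alongside each mutant replicon to validate it.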

Hepatitis C virus [3] = experiment: Antiviral activity against Hepatitis C virus genotype 1b Con 1 infected in human HuH7 cells at 20 nM after 72 hrs by luciferase assay in presence of 0.02 nM daclatasvir; format: functional, Hepacivirus hominis, Huh-7
Outline: (§3)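 Stable Con1 GT1b bicistronic luciferase replicon in Huh-7 cells, 8000 cells/well. Test compound and a marketed DAA or clemizole added alone or together at varied concentrations, 0.5% DMSO final. 72 h at 37°C, then luciferase read with Bright-Glo. Inhibition expressed as % of untreated control, with cytotoxicity run in parallel. CI and DRI derived by the Chou–Talalay median-effect method.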

Hepatitis C virus [4] = experiment: Antiviral activity against Hepatitis C virus genotype 1b harboring F98C mutation transfected in human HuH7 cells after 72 hrs by luciferase assay; format: functional, cell-based, Hepacivirus hominis; conditions: Huh-7, 72 h; outline: as §2
Hepatitis C virus [5] = experiment: Antiviral activity against Hepatitis C virus genotype 1b Con 1 infected in human HuH7 cells at 5 nM after 72 hrs by luciferase assay in presence of 24 nM simeprevir; format: functional, Hepacivirus hominis, Huh-7; outline: as §1
Hepatitis C virus [6] = experiment: Antiviral activity against Hepatitis C virus genotype 1b Con 1 infected in human HuH7 cells at 40 nM after 72 hrs by luciferase assay in presence of 12 nM simeprevir; format: functional, Hepacivirus hominis, Huh-7; outline: as §1
Hepatitis C virus [7] = experiment: Antiviral activity against Hepatitis C virus genotype 1b Con 1 infected in human HuH7 cells at 160 nM after 72 hrs by luciferase assay in presence of 60 nM sofobuvir; format: functional, Hepacivirus hominis, Huh-7; outline: as §3
Hepatitis C virus [8] = experiment: Antiviral activity against Hepatitis C virus genotype 1b Con 1 infected in human HuH7 cells at 20 nM after 72 hrs by luciferase assay in presence of 30 nM sofobuvir; format: functional, Hepacivirus hominis, Huh-7; outline: as §1
Hepatitis C virus [9] = experiment: Antiviral activity against Hepatitis C virus genotype 1b Con 1 infected in human HuH7 cells at 2.5 nM after 72 hrs by luciferase assay in presence of 240 nM sofobuvir; format: functional, Hepacivirus hominis, Huh-7; outline: as §3
Hepatitis C virus [10] = experiment: Antiviral activity against Hepatitis C virus genotype 1b Con 1 infected in human HuH7 cells at 2.5 nM after 72 hrs by luciferase assay in presence of 0.04 nM daclatasvir; format: functional, Hepacivirus hominis, Huh-7; outline: as §3
Hepatitis C virus [11] = experiment: Antiviral activity against Hepatitis C virus genotype 1b Con 1 infected in human HuH7 cells at 20 nM after 72 hrs by luciferase assay in presence of 3 nM simeprevir; format: functional, Hepacivirus hominis, Huh-7; outline: as §1
[12] = Cytotoxicity against human HuH7 cells assessed as cell proliferation by cell titer assay; format: cell-based, Huh-7
Outline: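 Huh-7 cells carrying GT1b Con1 bicistronic replicon seeded at 8000 cells/well; compound added at 0.5% DMSO final, 37°C for 72 h. Proliferation read with CellTiter-Fluor reagent per manufacturer; CC50 fitted from concentration-response, average of at least two independent determinations.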

Hepatitis C virus [13] = experiment: Antiviral activity against Hepatitis C virus genotype 1b Con 1 infected in human HuH7 cells at 40 nM after 72 hrs by luciferase assay in presence of 0.02 nM daclatasvir; format: functional, Hepacivirus hominis, Huh-7; outline: as §1
Hepatitis C virus [14] = experiment: Antiviral activity against Hepatitis C virus genotype 1b harboring Y448H NS5B (palm) mutation transfected in human HuH7 cells after 72 hrs by luciferase assay; format: functional, cell-based, Hepacivirus hominis; conditions: Huh-7, 72 h; outline: as §2
Hepatitis C virus [15] = experiment: Antiviral activity against Hepatitis C virus genotype 1b Con 1 infected in human HuH7 cells at 40 nM after 72 hrs by luciferase assay in presence of 60 nM sofobuvir; format: functional, Hepacivirus hominis, Huh-7; outline: as §1
Hepatitis C virus [16] = experiment: Antiviral activity against Hepatitis C virus genotype 1b Con 1 infected in human HuH7 cells at 10 nM after 72 hrs by luciferase assay in presence of 240 nM sofobuvir; format: functional, Hepacivirus hominis, Huh-7; outline: as §3
Hepatitis C virus [17] = experiment: Antiviral activity against Hepatitis C virus genotype 1b harboring A156T NS3/4A mutation transfected in human HuH7 cells after 72 hrs by luciferase assay; format: functional, cell-based, Hepacivirus hominis; conditions: Huh-7, 72 h; outline: as §2
Hepatitis C virus [18] = experiment: Antiviral activity against Hepatitis C virus genotype 1b Con 1 infected in human HuH7 cells at 80 nM after 72 hrs by luciferase assay in presence of 6 nM simeprevir; format: functional, Hepacivirus hominis, Huh-7; outline: as §1
Hepatitis C virus [19] = experiment: Antiviral activity against Hepatitis C virus genotype 1b Con 1 infected in human HuH7 cells at 40 nM after 72 hrs by luciferase assay in presence of 12.5 uM clemizole; format: functional, Hepacivirus hominis, Huh-7; outline: as §1
Hepatitis C virus [20] = experiment: Antiviral activity against Hepatitis C virus genotype 1b Con 1 infected in human HuH7 cells at 80 nM after 72 hrs by luciferase assay in presence of 7.5 uM clemizole; format: functional, Hepacivirus hominis, Huh-7
Outline: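 Con1 GT1b luciferase replicon Huh-7 cells, seeded at 8000 cells/well. The compound was combined orthogonally with clemizole across a range of concentrations (0.5% DMSO final) and incubated for 72 h at 37°C. Bright-Glo luciferase inhibition was expressed as a percentage of the untreated control. Cytotoxicity was run in parallel.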

Hepatitis C virus [21] = experiment: Antiviral activity against Hepatitis C virus genotype 1b Con 1 infected in human HuH7 cells at 160 nM after 72 hrs by luciferase assay in presence of 10 uM clemizole; format: functional, Hepacivirus hominis, Huh-7; outline: as §3
Hepatitis C virus [22] = experiment: Antiviral activity against Hepatitis C virus genotype 1b Con 1 infected in human HuH7 cells at 80 nM after 72 hrs by luciferase assay in presence of 0.16 nM daclatasvir; format: functional, Hepacivirus hominis, Huh-7; outline: as §1
Hepatitis C virus [23] = experiment: Antiviral activity against Hepatitis C virus genotype 1b Con 1 infected in human HuH7 cells at 10 nM after 72 hrs by luciferase assay in presence of 10 uM clemizole; format: functional, Hepacivirus hominis, Huh-7; outline: as §3
Hepatitis C virus [24] = experiment: Antiviral activity against Hepatitis C virus genotype 1b Con 1 infected in human HuH7 cells at 5 nM after 72 hrs by luciferase assay in presence of 12 nM simeprevir; format: functional, Hepacivirus hominis, Huh-7; outline: as §1
Hepatitis C virus [25] = experiment: Antiviral activity against Hepatitis C virus genotype 1b Con 1 infected in human HuH7 cells at 160 nM after 72 hrs by luciferase assay in presence of 12 nM simeprevir; format: functional, Hepacivirus hominis, Huh-7; outline: as §3
Hepatitis C virus [26] = experiment: Antiviral activity against Hepatitis C virus genotype 1b Con 1 infected in human HuH7 cells at 20 nM after 72 hrs by luciferase assay in presence of 12 nM simeprevir; format: functional, Hepacivirus hominis, Huh-7; outline: as §3
Hepatitis C virus [27] = experiment: Antiviral activity against Hepatitis C virus genotype 1b Con 1 infected in human HuH7 cells at 10 nM after 72 hrs by luciferase assay in presence of 12.5 uM clemizole; format: functional, Hepacivirus hominis, Huh-7; outline: as §3
Hepatitis C virus [28] = experiment: Antiviral activity against Hepatitis C virus genotype 1b Con 1 infected in human HuH7 cells at 80 nM after 72 hrs by luciferase assay in presence of 3 nM simeprevir; format: functional, Hepacivirus hominis, Huh-7; outline: as §1

Question: With `O=C(c1nc2scc(C3CC3)n2c1Cl)N1CCN(C2CCCC2)C(=O)C1` as the compound, how does the CI (Hepatitis C virus [1]) read?
Answer: 1.26

Question: What about the EC50 (Hepatitis C virus [2]) of the same compound?
Answer: 27.2 µM

Question: What about the CI (Hepatitis C virus [3]) of the same compound?
Answer: 0.98

Question: What about the EC50 (Hepatitis C virus [4]) of the same compound?
Answer: 27.1 µM

Question: And the CI (Hepatitis C virus [5])?
Answer: 1.31

Question: And the CI (Hepatitis C virus [6])?
Answer: 0.62

Question: And the CI (Hepatitis C virus [7])?
Answer: 0.58

Question: What about the CI (Hepatitis C virus [8]) of the same compound?
Answer: 0.83

Question: What about the CI (Hepatitis C virus [9]) of the same compound?
Answer: 0.83

Question: What about the CI (Hepatitis C virus [10]) of the same compound?
Answer: 0.89

Question: And the CI (Hepatitis C virus [11])?
Answer: 0.94

Question: What about the CC50 [12] of the same compound?
Answer: > 10 µM

Question: What about the CI (Hepatitis C virus [13]) of the same compound?
Answer: 0.78

Question: What about the EC50 (Hepatitis C virus [14]) of the same compound?
Answer: 0.008 µM

Question: And the CI (Hepatitis C virus [15])?
Answer: 0.67

Question: And the CI (Hepatitis C virus [16])?
Answer: 0.58

Question: What about the EC50 (Hepatitis C virus [17]) of the same compound?
Answer: 0.004 µM

Question: What about the CI (Hepatitis C virus [18]) of the same compound?
Answer: 0.37

Question: And the CI (Hepatitis C virus [19])?
Answer: 0.76

Question: What about the CI (Hepatitis C virus [20]) of the same compound?
Answer: 0.85

Question: What about the CI (Hepatitis C virus [21]) of the same compound?
Answer: 1.09

Question: And the CI (Hepatitis C virus [22])?
Answer: 0.73

Question: What about the CI (Hepatitis C virus [23]) of the same compound?
Answer: 0.68

Question: And the CI (Hepatitis C virus [24])?
Answer: 0.75

Question: And the CI (Hepatitis C virus [25])?
Answer: 0.47

Question: And the CI (Hepatitis C virus [26])?
Answer: 0.64

Question: What about the CI (Hepatitis C virus [27]) of the same compound?
Answer: 0.81

Question: And the CI (Hepatitis C virus [28])?
Answer: 0.62
